STAT3 blocker: reduces IL-6 driven STAT3 reporter signal. U3A cells, IL-6 STAT3-luciferase reporter, luminescence; host cell line lacks STAT1. inhibition, % at 5.5 µM. 190,000 compounds, 0.89% hits;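 active = inhibition above the mean inhibition across all screened compounds plus 3 SD, cut at about 44% in these data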;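 note: 0% = DMSO only wells and 100% = 100 µM nifuroxazide control wells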
STAT1 inh: reduces IFN-gamma driven STAT1 reporter signal | NIH 3T3 STAT1-luciferase reporter, luminescence | inhibition, % at 5.5 µM | 200,000 compounds, 0.35% hits | AID 920;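 active = inhibition above a set limit, the mean inhibition across all tested compounds plus 3 SD, cut at about 34% in these data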;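 note: 0% = IFN-gamma with DMSO and 100% = IFN-gamma with 300 µM nifuroxazide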
STAT3 activator: STAT3 signaling activation; 190,000 compounds, 0.91% hits; activation (% of control), % at 5.6 µM; AID 871; U3A cells, IL-6 STAT3-luciferase reporter, luminescence; 100% = signal with IL-6 EC80 alone;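 active = activation above the screen-wide mean of compound activation plus 3 SD, cut at about 130% in these data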;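 note: 0% = background luminescence of wells with medium and substrate only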
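Test system: Human STAT1-deficient U3A cells with stable STAT3-luciferase reporter | Also added: Interleukin-6, 33 ng/mL | Timing: Compound pre-incubation 1 h before IL-6, then 6 h stimulation at 37 °C | Technique: Luciferase reporter luminescence | Read-out: Percent of IL-6-only median luminescence | Benchmarks: IL-6-only wells as 100% reference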
HSP90 inh: inhibitors of HSP90 luciferase refolding in rabbit reticulocyte lysate. luciferase refolding luminescence, 3 h. inhibition, % at 5.6 µM. 290,000 compounds, 0.91% hits;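 active = inhibition above the screen-wide mean plus 3 SD, computed separately per campaign, cut at about 16% in these data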;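 note: 0% = DMSO wells and 100% = 60 µM geldanamycin wells; inhibitors lower the luminescence because luciferase stays unfolded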
C8 TRAIL sens: caspase-8 TRAIL sensitization. inhibition (viability loss, TRAIL sensitization), % at 10 µM. NB7+C8 cells + TRAIL, ATPlite viability luminescence. 360,000 compounds, 1% hits;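 active = compounds causing at least 50% loss of cell viability in the single-dose screen, relative to plate controls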
PPC-1+TRAIL kill: compounds killing PPC-1 cancer cells with TRAIL present (potentiator screen, no TRAIL-free arm); PPC-1 cells + TRAIL, ATPLite viability luminescence; cell killing (% activity), % at 4 µM or 5 µM; 220,000 compounds, 0.41% hits; AID 1443;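 active = cell killing above 50% in the first pass at 4 µM, then a duplicate retest at 5 µM averaging 50% or more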;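 note: plate controls were cells with TRAIL plus DMSO for no effect and medium-only wells lacking cells for full effect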
Starred values were filed as active, the others as inactive; . = no result shown. Rows were chosen to be rich in hits. Some 2.3% of all compounds tested hit in one or more screens of this group.

SMILES | STAT3 blocker | STAT1 inh | STAT3 activator | HSP90 inh | C8 TRAIL sens | PPC-1+TRAIL kill
O=C(CN(c1cccc(C(F)(F)F)c1)S(=O)(=O)c1ccc(Cl)c([N+](=O)[O-])c1)NCc1ccccc1Cl | -1 | 4 | 103 | -1 | 2 | 66*
Cc1ccc(C(=O)Nc2nnc(NC(=S)Nc3ccccc3)s2)cc1 | 40 | -22 | 69 | -2 | 25 | 36
Nc1nc2cc(Br)ccc2o1 | . | . | . | . | 4 | .
Cc1nn(C)cc1/C=C/C(=O)c1ccccc1 | -11 | -12 | 115 | 1 | 36 | 30
C(=N\Nc1nc2ccccc2[nH]1)/c1ccc2c(c1)OCCO2 | . | . | . | 5 | 32 | 35
O=c1c2ccccc2nc2n1CC/C2=C\c1ccccc1[N+](=O)[O-] | -65 | 1 | 157* | -1 | . | 2
C/C(=N\Nc1ccc(F)cc1F)c1ccc(N2CCOCC2)cc1 | -30 | -15 | 133* | -2 | -5 | 11
CCOc1ccc(NC(=O)CN2C(=O)/C(=C3\SC(=S)N(C4CCS(=O)(=O)C4)C3=O)c3ccccc32)cc1 (stereo not given) | . | . | . | 20* | 7 | 9
Cc1nc(C)c(-c2csc(Nc3cccc(O)c3)n2)s1 | 16 | 6 | 88 | -6 | 19 | 2
COc1ccccc1/C=C/C1(C(=O)NC2CCCC2)CC(=O)N1c1ccc(C)cc1 (stereo not given) | -1 | 0 | 104 | -2 | 60* | 10
O=C1c2ccc3c4c(ccc(c24)C(=O)N1c1cccc(O)c1)C(=O)N(c1cccc(O)c1)C3=O | . | . | . | 8 | 49* | 16
O=C(Cn1cnc2ccccc2c1=O)Nc1nc2ccccc2s1 | -38 | 4 | 136* | -2 | -10 | 12
Nc1nc(-c2ccccc2)nc(-c2ccccc2O)n1 | -42 | 3 | 139* | 1 | 9 | .
C/C(=N\NC(=O)c1ccc(O)cc1)c1cccc(NC(=O)c2ccc(Cl)cc2)c1 | . | . | . | . | 66* | .
CCOC(=O)CS(=O)(=O)c1nc(-c2ccccc2)cc(C(F)(F)F)n1 | 18 | 43* | 88 | 9 | -11 | 3
O=c1[nH]c2ccccc2nc1/C=C/c1ccc(F)cc1 | 5 | -67 | 99 | 2 | 53* | 17
Cc1cc(C)cc(NC(=O)COC(=O)CNC(=O)C2CCCCC2)c1 | . | . | . | . | -14 | .
O=C(Nc1nnc([C@H]2C[C@H](O)[C@@H](CO)O2)s1)NC(c1ccccc1)c1ccccc1 | . | . | . | . | 9 | .
COc1ccccc1NC(=O)c1nc(S(=O)(=O)Cc2ccccc2)ncc1Cl | . | . | . | -3 | 94* | .
COc1ccc(-c2cc(C(=O)OCC(=O)Nc3ccc4c(c3)OCO4)c3ccccc3n2)cc1 | 9 | 4 | 91 | -2 | 56* | 31
CCOC(=O)CCNC(=O)N1CCCC(Cc2ccccc2)(C(=O)OCC)C1 (stereo not given) | . | . | . | -2 | 10 | .
COc1ccc(CCN(C)C(=O)CN2C(=O)c3ccccc3S2(=O)=O)cc1OC | 2 | -6 | 104 | 0 | -13 | 6
O=C1/C(=C\c2ccc(Cl)c(Cl)c2)CN(C(=O)CCN2CCOCC2)C/C1=C/c1ccc(Cl)c(Cl)c1 | . | . | . | . | 93* | .
COc1cc(NC(=O)CSc2nc3ccccc3n2-c2ccccc2)c(C)cc1[N+](=O)[O-] | -2 | 8 | 100 | 2 | 12 | 17
COc1ccc(-c2cc(-c3ccccc3)c(C#N)c(S(C)(=O)=O)n2)cc1 | 2 | -7 | 100 | 8 | 78* | 47
SMILES | STAT3 blocker | STAT1 inh | STAT3 activator | HSP90 inh | C8 TRAIL sens | PPC-1+TRAIL kill
Cc1cccc(N(C(=O)Cn2nnc3ccccc32)C(C(=O)NC(C)(C)C)c2ccsc2)c1C (stereo not given) | 1 | 1 | 104 | -2 | 2 | 10
NC(=O)c1c(NC(=O)C2CC=CCC2C(=O)O)sc2c1CCCCC2 (stereo not given) | . | . | . | 6 | -5 | .
CSc1nc(NCCN(C)C)c2sc3nc(-c4ccco4)c4c(c3c2n1)CCC4 | . | . | . | . | 83* | .
CN1CCNC(=O)C1CC(=O)O (stereo not given) | 10 | 8 | 97 | 3 | 14 | 13
CCCCCCCCCC(=O)OCC(O)CO (stereo not given) | -2 | 1 | 104 | 4 | 7 | 12
O=C(COc1ccc([N+](=O)[O-])cc1)Nc1ccc(S(=O)(=O)N2CCOCC2)cc1 | . | . | . | -5 | 3 | .
NC(Cc1ccc(Cl)cc1)c1csc(NC(=O)NCC2CCCCC2)n1 (stereo not given) | . | . | . | . | 86* | .
CCC1CCCCN1C(=O)c1ccc2nc(Cc3ccc(OC)cc3)oc2c1 (stereo not given) | . | . | . | -3 | 5 | .
Cc1nn(-c2ccccc2)c(C)c1/C=N/n1cnnc1 | 16 | -6 | 93 | 3 | 0 | -22
CCCCC(=O)Nc1nn(CC)c2nc3c(C)cccc3cc12 | . | . | . | -8 | -13 | .
Cc1cccc(-c2noc(CN(C(=O)c3ccc(Br)o3)C(C)C)n2)c1 | 0 | 4 | 103 | 1 | 11 | 14
Cc1ccc(C(C(=O)NC2CCCCC2)N2CCOCC2)cc1 (stereo not given) | 4 | -1 | 97 | 3 | -5 | 27
CC(=O)NC(C)(c1ccccc1)c1nc(-c2cnc3ccccc3c2)cs1 (stereo not given) | . | . | . | . | 6 | .
CCCCOc1ccc(-c2nc(=S)[nH][nH]2)cc1 | 0 | 2 | 101 | 1 | 61* | 16
Cc1onc(C(=O)N2CCN(C(c3ccccc3)c3ccccc3)CC2)c1[N+](=O)[O-] | 5 | 4 | 95 | -3 | 91* | 13
O=C1/C(=C\c2ccccc2)CCC/C1=C/c1ccccc1 | . | . | . | . | 16 | .
CCc1ccc(S(=O)(=O)/N=C2\C=CC(=O)c3ccccc32)cc1 | -50 | 3 | 145* | 1 | . | 12
C=CCOC(=O)c1[nH]c2c(c1C)C(=O)CC(c1cc(OC)c(OC)c(OC)c1)C2 (stereo not given) | 46* | 42* | 63 | 0 | 28 | 5
CCSc1nnc(NC(=O)c2csc(C)c2)s1 | 15 | -26 | 90 | 5 | -8 | 5
O=C(COc1ccc(Cl)cc1Cl)Nc1ccccc1F | . | . | . | . | 58* | .
O=C(Nc1ccc(Cl)cn1)c1ccc2c(Cl)c3c(nc2c1)CCC3 | . | . | . | -3 | 57* | 47
O=C1Nc2cc(C(=O)NCCCN3CCCC3)ccc2S/C1=C\c1ccccc1 | . | . | . | -3 | 11 | .
O=C(Oc1cccc2c(O)cccc12)c1ccccc1Cl | . | . | . | . | -9 | .
Cc1ccc(/C=C/C2=NN(C)C(=O)CC2)cc1 | 30 | -24 | 75 | 2 | 53* | 39
C[C@H](NC(=O)C1CC(=O)N(c2ccc(F)cc2)C1)C(=O)N1CCCCC1 (stereo not given in full) | . | . | . | -2 | 13 | .
O=S(=O)(c1ccc(Cl)nc1)N1CCCC1 | . | . | . | . | -23 | .
